HCV NS3 hel inh: inhibitors of HCV NS3 helicase, primary screen, biochemical, Cy5 molecular beacon fluorescence; 290,000 compounds, 0.56% hits; Hepatitis C virus NS3 helicase; NS3 helicase DNA unwinding; inhibition, % at 10.9 µM;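 active means inhibition above the mean of all tested compounds plus 3 SD, set per campaign, cut at about 35% in these data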;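 further: 0% = DMSO wells and 100% = thioflavine S control wells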
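Test system: hepatitis C virus NS3 helicase domain fragment enzyme. Also added: annealed dual-labelled DNA beacon duplex, ATP-started. Timing: 60 min unwinding reaction at 25 °C after ATP addition. Technique: Cy5 fluorescence. Measure: % inhibition of unwinding.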
MEKK3 PB1 HTS: modulators of MEKK3-MEK5 PB1 binding, primary screen, biochemical, wildtype MEKK3, multiplex bead flow cytometry, Alexa488-MEK5. Mitogen-activated protein kinase kinase kinase 3 (Homo sapiens), Q99759. bead-based flow cytometry, Alexa488-MEK5 binding to MEKK3; actives lie on both sides; 0 = blocked by unlabeled MEK5, 100 = vehicle. binding response (% of control), % at 10 µM. 290,000 compounds, 1.4% hits;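 active means binding response more than 3 SD above or below the average of its plate-row segment, actives on both sides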;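 further: Alexa488 bead fluorescence after subtracting the streptavidin-only scavenger bead signal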
Target sequence (Q99759 whole entry, looked up): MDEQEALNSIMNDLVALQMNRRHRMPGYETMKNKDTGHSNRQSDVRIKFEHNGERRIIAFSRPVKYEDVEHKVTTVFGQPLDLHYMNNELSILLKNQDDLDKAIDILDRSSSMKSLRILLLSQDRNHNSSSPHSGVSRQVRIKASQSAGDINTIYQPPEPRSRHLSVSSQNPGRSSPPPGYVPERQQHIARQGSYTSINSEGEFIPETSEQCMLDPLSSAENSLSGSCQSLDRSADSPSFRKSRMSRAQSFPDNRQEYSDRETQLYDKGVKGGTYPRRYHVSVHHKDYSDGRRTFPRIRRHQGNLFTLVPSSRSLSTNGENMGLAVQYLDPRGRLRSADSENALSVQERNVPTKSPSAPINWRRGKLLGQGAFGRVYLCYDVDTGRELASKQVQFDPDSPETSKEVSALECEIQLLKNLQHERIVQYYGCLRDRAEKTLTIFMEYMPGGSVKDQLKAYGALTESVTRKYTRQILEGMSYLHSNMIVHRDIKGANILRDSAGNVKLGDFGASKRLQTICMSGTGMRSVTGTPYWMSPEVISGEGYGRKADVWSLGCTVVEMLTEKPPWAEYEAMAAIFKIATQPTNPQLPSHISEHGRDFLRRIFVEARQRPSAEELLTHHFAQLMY
FID counter: compounds displacing fluorescent DNA intercalator, primary screen, artefact control for HCV NS3 helicase inhibitor project, biochemical, FID fluorescence | inhibition, % at 7.9 µM | DNA fluorescent intercalator displacement | 290,000 compounds, 0.17% hits; in the data active means inhibition above about 37%;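 further: 0% = vehicle and 100% = reference compound; higher means more ethidium bromide displaced from hairpin DNA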
MEKK2wt PB1 HTS: modulators of MEK5 binding to wildtype MEKK2, primary screen, biochemical, multiplex bead flow cytometry, Alexa488-MEK5 | Mitogen-activated protein kinase kinase kinase 2 (Homo sapiens), Q9Y2U5 | Alexa488-MEK5 binding to MEKK2 WT; actives lie on both sides | binding response (% of control), % at 10 µM | 290,000 compounds, 1.1% hits | AID 1531, 2009; in the data active means binding response below about 67% or above about 130%
MEKK2 mut-MEK5: MEK5 binding signal on mutant MEKK2 PB1, primary screen, biochemical, multiplex bead flow cytometry, Alexa488-MEK5 | percent response, % at 10 µM | Alexa488-MEK5 binding to MEKK2 mutant | AID 1530, 2009 | 290,000 compounds, 0.35% hits; in the data active means percent response above about 24%, passing the limit was not always enough
T cruzi repl: inhibitors of intracellular T. cruzi growth, primary screen, luminescence, NIH3T3 host cells | 300,000 compounds, 1.4% hits | T. cruzi beta-gal in NIH3T3, 90 h | inhibition, % (test concentration not listed) | AID 1885, 2009;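 active means mean inhibition across valid replicates above about 55%, limit read from the data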;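 further: signal also drops with host cell toxicity which is not excluded here; 0% = plate median of DMSO wells and 100% = zero luminescence signal; higher percent means less beta-gal luminescence so fewer parasites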
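System – NIH/3T3 host cells with β-galactosidase reporter T. cruzi · Doses – single 50 nL compound addition per well in DMSO · Reagent – 5000 T. cruzi trypomastigotes/well · Medium – Low-serum DMEM with 2% FBS · Timing – ≥90 h infection period, 3 h prior cell attachment · Evaluation – parasite load inhibition, % · Technique – GalScreen luminescence, 60 min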
Numbers without * were called inactive; ? = inconclusive; . = not tested or not shown; [ ] = remark or other dose. Hits are enriched below; roughly 4.1% of the tested compounds scored in any of these assays.

SMILES	HCV NS3 hel inh	MEKK3 PB1 HTS	FID counter	MEKK2wt PB1 HTS	MEKK2 mut-MEK5	T cruzi repl
CC1(C)CC(N2CCCC2)=CC(=[N+]2CCCCC2)C1	4	117	2	107	-2	?
Cc1[nH]c(C)c(S(=O)(=O)N2CCN(c3ccccc3F)CC2)c1C(=O)N1CCCC1	1	99	-26	98	5	-13
Cc1cccc2cc(CN(Cc3cccnc3)C(=O)c3ccccc3F)c(Cl)nc12	-9	93	-31	97	-1	61*
CN(C)c1ccc(Cl)cc1N	-1	98	6	97	-5	11
CCCCC[C@H]1CN(Cc2ccc(OC)cc2)C(=O)[C@@H]1CC(=O)NCc1ccccc1	6	107	-49	104	0	33
CCOc1ccc(Nc2nc(N3CCCC3)nc(N3CCN(c4ccc(OC)cc4)CC3)n2)cc1	-3	102	8	109	1	61*
CCNc1nc(NCC)nc(NS(=O)(=O)c2ccc(N)cc2)n1	2	107	-3	109	6	-5
CCOc1ccc(N(CC(=O)NC2CCCCC2)C(=O)Cn2nnc(-c3ccc(C)o3)n2)cc1	-5	99	-36	98	1	-8
CCOC(=O)N1CCN(C(=O)CC(C(=O)N2CCc3ccccc32)n2ccnc2)CC1 (configuration not stated)	-14	103	-5	107	4	63*
C=CCSc1nc2sc3c(c2c(=O)n1CC=C)CCc1ccccc1-3	-3	101	-5	108	11	42
O=C(N/N=C/c1ccccc1F)NC12CC3CC(CC(C3)C1)C2	-8	99	-25	96	-4	57*
CCn1c2ccc(F)cc2c2nnc(SCCN3CCCCC3)nc21	8	105	2	108	6	63*
O=C(Cn1cnc2cc([N+](=O)[O-])ccc2c1=O)NC1CCS(=O)(=O)C1 (configuration not stated)	-8	101	3	99	-5	0
CCN(C(=O)CSc1nc2cc(S(=O)(=O)N(CC)CC)ccc2o1)C1CCS(=O)(=O)C1 (configuration not stated)	4	108	-27	118	12	-10
Cc1cc(C)c2cc(CN(Cc3cccnc3)C(=O)c3ccc(F)cc3)c(Cl)nc2c1	-11	.	-37	.	.	59*
Clc1ccc(SCCN2CCNCC2)cc1	-15	98	19	93	-11	63*
O=C(CCC(=O)c1ccc(F)cc1)NC1CCCN(Cc2ccccc2F)C1 (configuration not stated)	1	100	-3	101	0	13
CCCCC(=O)NC1(C(F)(F)F)NC(=O)N(Cc2ccccc2)C1=O (configuration not stated)	6	106	-12	102	-1	-9
COc1cc(C(=O)NCCCN(C)C)ccc1OCC(=O)Nc1cccc(C(F)(F)F)c1	-24	107	13	106	0	57*
CCn1c(CN2CCN(C(c3ccccc3)c3ccccc3)CC2)nc2c1c(=O)n(C)c(=O)n2C	-13	95	-44	96	-5	36
COc1ccccc1/C=C/C(=O)NNC(=O)c1cccs1	10	55	-6	65	-12	-2
CCNC(=S)N(CCc1c(C)[nH]c2ccc(Cl)cc12)Cc1ccco1	-7	106	-7	118	0	72*
CN(C)CCNc1ccc(-c2nn(C)c(=O)c3ccccc23)cc1[N+](=O)[O-]	-8	99	13	97	0	72*
O=C(c1ccc(F)cc1)c1ccc(CN2C(=O)c3ccccc3C2=O)o1	2	102	-9	96	-1	5
O=c1c(=NNc2ccccc2Cl)c(=O)c2ccccc12	-1	77*[inhibitor]	4	88	-12	.
SMILES	HCV NS3 hel inh	MEKK3 PB1 HTS	FID counter	MEKK2wt PB1 HTS	MEKK2 mut-MEK5	T cruzi repl
COc1ccc(CCn2c(=N)c(C(=O)NCCN3CCOCC3)cc3c(=O)n4ccccc4nc32)cc1OC	6	105	44*	107	4	12
CN(C)C(=O)CSc1nc(-c2ccccc2)nc2c1CCCC2	-2	107	-30	104	3	33
CCOC(=O)c1c(NC(=O)C[n+]2ccc(N(C)C)cc2)sc(C)c1C	3	101	11	108	6	62*
CCCCc1nnc(NC(=O)CSc2nc(O)c(Cc3ccccc3)c(=O)[nH]2)s1	10	108	-2	107	1	2
O=C(O)c1cccc(NC2=C(Cl)C(=O)c3ccccc3C2=O)c1	3	84	-2	90	-4	64*
Cc1c(C)n(CCCN(C)C)c2ncnc(NC3CCCCC3)c12	-6	112	3	118	10	56*
O=C(O)CCCN1C(=O)/C(=C\c2ccc(-c3nc4ccccc4s3)o2)SC1=S	12	68	-11	41*[inhibitor]	-20	3
CCN(CC(=O)Nc1ccccc1C(F)(F)F)C(=O)C1CSC2(C)CCC(=O)N12 (configuration not stated)	.	.	.	.	.	3
Cc1ccc(CS(=O)Cc2ccc(C(=O)N3CCN(c4ccccc4)CC3)o2)cc1 (configuration not stated)	-8	102	-63	104	2	56*
Oc1ccccc1N=Nc1nc(-c2ccccc2)c(-c2ccccc2)[nH]1	-2	98	-4	98	-1	63*
Cc1ccc(-n2nc3c(=O)n(CC(=O)NCCc4ccccc4C)nc(C)c3c2C)cc1	-3	98	-48	95	-6	2
Cc1c2c(n3c(nc4ccccc43)c1C#N)N(CCN(C)C)CC2	1	113	18	107	-42	70*
CC(=O)C1=C(c2ccccc2)NC(=O)NC1c1ccc(O)c(Cl)c1 (configuration not stated)	11	103	-4	102	5	-3
CCc1ccc(NC(=O)c2cccc(C(=O)Nc3ccc(CC)cc3)n2)cc1	-3	0.0*[inhibitor]	-29	-9.0*[inhibitor]	-28	24
CN(CC(=O)Nc1ccc(F)c(F)c1F)c1cnccn1	-36	91	-3	94	-2	64*
CCOc1ccc2nc(Cl)c(C3CC(c4ccco4)=NN3S(C)(=O)=O)cc2c1 (configuration not stated)	-1	90	-10	7.0*	0	2

Source: PubChem (several laboratories)
